This passage reports Activity results from ChEMBL document CHEMBL1154352, “Toll-like receptor 7 selective synthetic oligoribonucleotide agonists: synthesis and structure-activity relationship studies” (J Med Chem, 2009).

The species entered for test [1] is Homo sapiens. The experiment in a line: Ratio of human TLR7 activity to human TLR8 activity. The procedure, abridged: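 TLR7/TLR8 ratio computed from fold NF-κB (SEAP reporter) activation in HEK293 cells stably expressing human TLR7 versus TLR8, compounds at 50 μg/mL, 18 h exposure; representative of three independent experiments.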
The target in test [2] is T1, Toll-like receptor 8 (Homo sapiens) (UniProt Q9NR97).
T1 sequence (whole entry): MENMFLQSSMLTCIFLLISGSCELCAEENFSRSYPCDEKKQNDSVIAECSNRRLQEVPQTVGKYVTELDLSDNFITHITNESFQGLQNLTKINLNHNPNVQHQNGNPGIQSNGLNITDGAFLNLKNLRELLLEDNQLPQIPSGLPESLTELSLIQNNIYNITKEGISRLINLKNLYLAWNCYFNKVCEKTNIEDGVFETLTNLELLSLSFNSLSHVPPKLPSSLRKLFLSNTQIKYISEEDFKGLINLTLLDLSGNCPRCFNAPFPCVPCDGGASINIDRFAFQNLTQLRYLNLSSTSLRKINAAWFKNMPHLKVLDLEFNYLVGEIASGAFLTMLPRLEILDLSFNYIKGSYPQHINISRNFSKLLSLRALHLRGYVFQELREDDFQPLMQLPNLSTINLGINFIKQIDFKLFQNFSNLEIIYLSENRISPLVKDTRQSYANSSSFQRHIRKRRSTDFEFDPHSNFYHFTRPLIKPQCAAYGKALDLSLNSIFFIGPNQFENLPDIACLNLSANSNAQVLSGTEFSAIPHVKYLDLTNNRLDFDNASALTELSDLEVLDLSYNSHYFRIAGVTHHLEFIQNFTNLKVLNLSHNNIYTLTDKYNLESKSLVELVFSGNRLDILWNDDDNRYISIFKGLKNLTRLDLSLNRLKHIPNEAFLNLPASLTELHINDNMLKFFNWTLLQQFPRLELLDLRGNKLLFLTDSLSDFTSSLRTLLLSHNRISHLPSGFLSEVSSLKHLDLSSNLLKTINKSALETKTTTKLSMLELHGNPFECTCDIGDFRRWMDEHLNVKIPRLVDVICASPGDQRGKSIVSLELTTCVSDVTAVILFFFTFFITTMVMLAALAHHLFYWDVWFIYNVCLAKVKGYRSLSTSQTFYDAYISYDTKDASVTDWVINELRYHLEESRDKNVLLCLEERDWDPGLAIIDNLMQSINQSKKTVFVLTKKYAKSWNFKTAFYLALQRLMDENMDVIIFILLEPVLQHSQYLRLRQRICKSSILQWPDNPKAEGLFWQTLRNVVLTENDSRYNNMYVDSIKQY
Description: Activation of human TLR8 expressed in HEK293XL assessed as induction of NF-kappaB activity by reporter gene assay. In short, it runs like this: (§1)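 HEK293 cells stably expressing human TLR7 or TLR8, transiently transfected with SEAP reporter plasmid; medium replaced, SIMRA compounds added, 18 h incubation. Supernatant SEAP measured by QuantiBlue; expressed as fold increase in NF-κB activity over PBS control. Tabulated data at 50 μg/mL, representative of three independent experiments.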

Test [3] has as its target T2, Toll-like receptor 7 (Homo sapiens) (UniProt Q9NYK1).
T2 sequence (whole entry): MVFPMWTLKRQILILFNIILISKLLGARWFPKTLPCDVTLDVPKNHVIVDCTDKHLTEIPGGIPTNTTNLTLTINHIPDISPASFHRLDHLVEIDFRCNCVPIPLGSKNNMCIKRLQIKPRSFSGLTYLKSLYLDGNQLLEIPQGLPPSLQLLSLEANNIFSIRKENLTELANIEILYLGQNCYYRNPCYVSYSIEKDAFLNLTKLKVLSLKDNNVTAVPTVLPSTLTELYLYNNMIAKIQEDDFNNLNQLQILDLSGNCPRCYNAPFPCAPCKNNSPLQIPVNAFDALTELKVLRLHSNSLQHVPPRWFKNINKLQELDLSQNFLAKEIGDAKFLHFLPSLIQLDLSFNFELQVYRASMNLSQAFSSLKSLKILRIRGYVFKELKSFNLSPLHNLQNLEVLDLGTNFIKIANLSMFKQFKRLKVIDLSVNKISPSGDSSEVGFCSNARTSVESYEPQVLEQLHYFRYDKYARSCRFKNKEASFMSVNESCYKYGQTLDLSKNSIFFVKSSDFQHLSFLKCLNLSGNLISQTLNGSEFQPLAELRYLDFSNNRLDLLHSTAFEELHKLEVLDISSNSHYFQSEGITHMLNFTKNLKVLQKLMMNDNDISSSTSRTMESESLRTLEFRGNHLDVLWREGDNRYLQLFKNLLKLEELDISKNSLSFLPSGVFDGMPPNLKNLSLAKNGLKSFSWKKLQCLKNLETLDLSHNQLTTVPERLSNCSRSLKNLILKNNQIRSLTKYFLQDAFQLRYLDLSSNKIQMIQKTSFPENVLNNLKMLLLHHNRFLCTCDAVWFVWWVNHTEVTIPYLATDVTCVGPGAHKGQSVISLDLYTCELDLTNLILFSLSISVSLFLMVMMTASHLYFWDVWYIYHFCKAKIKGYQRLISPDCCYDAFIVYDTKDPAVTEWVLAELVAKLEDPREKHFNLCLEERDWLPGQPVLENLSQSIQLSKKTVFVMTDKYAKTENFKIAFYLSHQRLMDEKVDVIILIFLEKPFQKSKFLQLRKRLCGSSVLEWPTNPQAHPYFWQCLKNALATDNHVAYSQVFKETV
Description: Activation of human TLR7 expressed in HEK293XL assessed as induction of NF-kappaB activity by reporter gene assay. The procedure, abridged: as §1
On the technique in general: Reporter assays use an easily measured gene product as a stand-in for the process of interest.

The structures appear in SMILES notation. The source made the active and inactive calls. The calls are words filed in the database; no cut-off is given here.

In the case of `Nc1ccn([C@@H]2O[C@H](COP(=O)(S)O[C@H]3[C@@H](O)[C@H](n4cnc5c(N)ncnc54)O[C@@H]3CO)[C@@H](OP(=O)(S)OC[C@H]3O[C@@H](n4ccc(=O)[nH]c4=O)[C@H](O)[C@@H]3OP(=O)(S)OC[C@H]3O[C@@H](n4ccc(=O)[nH]c4=O)[C@H](O)[C@@H]3OP(=O)(S)OC[C@H]3O[C@@H](n4ccc5c(=O)[nH]c(N)nc54)[C@H](O)[C@@H]3OP(=O)(S)OC[C@H]3O[C@@H](n4cnc5c(N)ncnc54)[C@H](O)[C@@H]3OP(=O)(S)OC[C@H]3O[C@@H](n4cnc5c(N)ncnc54)[C@H](O)[C@@H]3OP(=O)(S)OC[C@H]3O[C@@H](n4cnc5c(=O)[nH]c(N)nc54)[C@H](O)[C@@H]3OP(=O)(S)OC[C@H]3O[C@@H](n4ccc(N)nc4=O)[C@H](O)[C@@H]3OP(=O)(S)OC[C@H]3O[C@@H](n4ccc(=O)[nH]c4=O)[C@H](O)[C@@H]3OP(=O)(S)OC[C@H]3O[C@@H](n4ccc(=O)[nH]c4=O)[C@H](O)[C@@H]3OP(=O)(S)OCC(O)COP(=O)(S)O[C@H]3[C@@H](O)[C@H](n4ccc(=O)[nH]c4=O)O[C@@H]3COP(=O)(S)O[C@H]3[C@@H](O)[C@H](n4ccc(=O)[nH]c4=O)O[C@@H]3COP(=O)(S)O[C@H]3[C@@H](O)[C@H](n4ccc(N)nc4=O)O[C@@H]3COP(=O)(S)O[C@H]3[C@@H](O)[C@H](n4cnc5c(=O)[nH]c(N)nc54)O[C@@H]3COP(=O)(S)O[C@H]3[C@@H](O)[C@H](n4cnc5c(N)ncnc54)O[C@@H]3COP(=O)(S)O[C@H]3[C@@H](O)[C@H](n4cnc5c(N)ncnc54)O[C@@H]3COP(=O)(S)O[C@H]3[C@@H](O)[C@H](n4cnc5c(=O)[nH]c(N)nc54)O[C@@H]3COP(=O)(S)O[C@H]3[C@@H](O)[C@H](n4ccc(=O)[nH]c4=O)O[C@@H]3COP(=O)(S)O[C@H]3[C@@H](O)[C@H](n4ccc(=O)[nH]c4=O)O[C@@H]3COP(=O)(S)O[C@H]3[C@@H](O)[C@H](n4ccc(N)nc4=O)O[C@@H]3COP(=O)(S)O[C@H]3[C@@H](O)[C@H](n4cnc5c(N)ncnc54)O[C@@H]3CO)[C@H]2O)c(=O)n1` (stereo partly specified), the Activity result in test [1] is “Dose-dependent effect”. Also, the result in test [2] and in test [3] was inactive.
As to `Nc1ccn([C@@H]2O[C@H](COP(=O)(S)O[C@H]3[C@@H](O)[C@H](n4cnc5c(N)ncnc54)O[C@@H]3CO)[C@@H](OP(=O)(S)OC[C@H]3O[C@@H](n4ccc(=O)[nH]c4=O)[C@H](O)[C@@H]3OP(=O)(S)OC[C@H]3O[C@@H](n4ccc(=O)[nH]c4=O)[C@H](O)[C@@H]3OP(=O)(S)OC[C@H]3O[C@@H](n4cnc5c(=O)[nH]c(N)nc54)[C@H](O)[C@@H]3OP(=O)(S)OC[C@H]3O[C@@H](n4cnc5c(N)ncnc54)[C@H](O)[C@@H]3OP(=O)(S)OC[C@H]3O[C@@H](n4ccc(N)nc4=O)[C@H](O)[C@@H]3OP(=O)(S)OC[C@H]3O[C@@H](n4cnc5c(=O)[nH]c(N)nc54)[C@H](O)[C@@H]3OP(=O)(S)OC[C@H]3O[C@@H](n4cnc5c(N)ncnc54)[C@H](O)[C@@H]3OP(=O)(S)OC[C@H]3O[C@@H](n4ccc(=O)[nH]c4=O)[C@H](O)[C@@H]3OP(=O)(S)OC[C@H]3O[C@@H](n4ccc(=O)[nH]c4=O)[C@H](O)[C@@H]3OP(=O)(S)OCC(O)COP(=O)(S)O[C@H]3[C@@H](O)[C@H](n4ccc(=O)[nH]c4=O)O[C@@H]3COP(=O)(S)O[C@H]3[C@@H](O)[C@H](n4ccc(=O)[nH]c4=O)O[C@@H]3COP(=O)(S)O[C@H]3[C@@H](O)[C@H](n4cnc5c(N)ncnc54)O[C@@H]3COP(=O)(S)O[C@H]3[C@@H](O)[C@H](n4cnc5c(=O)[nH]c(N)nc54)O[C@@H]3COP(=O)(S)O[C@H]3[C@@H](O)[C@H](n4ccc(N)nc4=O)O[C@@H]3COP(=O)(S)O[C@H]3[C@@H](O)[C@H](n4cnc5c(N)ncnc54)O[C@@H]3COP(=O)(S)O[C@H]3[C@@H](O)[C@H](n4cnc5c(=O)[nH]c(N)nc54)O[C@@H]3COP(=O)(S)O[C@H]3[C@@H](O)[C@H](n4ccc(=O)[nH]c4=O)O[C@@H]3COP(=O)(S)O[C@H]3[C@@H](O)[C@H](n4ccc(=O)[nH]c4=O)O[C@@H]3COP(=O)(S)O[C@H]3[C@@H](O)[C@H](n4ccc(N)nc4=O)O[C@@H]3COP(=O)(S)O[C@H]3[C@@H](O)[C@H](n4cnc5c(N)ncnc54)O[C@@H]3CO)[C@H]2O)c(=O)n1` (stereo partly specified), in test [1], the Activity entry was “Dose-dependent effect”. Further, the result in test [2] and in test [3] was inactive.
